Only some compounds are listed: those with a hit (about 3.3% of all), similar ones and a draw of the others.
Arr AP2 block: inhibitors of beta-arrestin/AP2 binding, primary screen, biochemical, GPCR trafficking, flow cytometry; AID 504490, 2011; 0.31% of 340,000 active; inhibition, % at 10 µM; beta-arrestin 1 C-terminal peptide binding to AP2 beta2-adaptin appendage (human); FITC-arrestin peptide / GST-AP2 beads; AP2 beta2 appendage carries R879A mutation;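 active means inhibition above a set limit, near 3 SD of compounds lacking own fluorescence, cut at about 54% in these data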
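System: GST-AP2 R879A glutathione beads | Also added: FITC-arrestin peptide, 50 nM | Times: 12 min plus 1 h, RT | Signal: Bead flow cytometry, FITC channel | Buffer or medium: PBS with 0.05% Tween 20 and 0.1% BSA | Read-out basis: Percent drop in bead-associated FITC signal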
Granule exo inh: LAMP-1 surface exposure blockers, TALL-104 cells – cell-based, flow cytometry, MLPCN library, primary screen. TALL-104 LAMP-1 surface exposure; cells stimulated with thapsigargin and PMA. inhibition, % at 10 µM. 0.66% of 360,000 active;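 active means inhibition above about 55%, limit read from the data; inconclusive means no clear call, values can overlap the other calls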
ATG4B inhibitor: ATG4B protease inhibitors, primary screen, biochemical, fluorescence, uHTS | Cysteine protease ATG4B (Homo sapiens), Q9Y4P1 | ATG4B cleavage of LC3-PLA2, NBD-HPC fluorescence, 1 h | inhibition, % at 8.33 µM | 0.51% of 340,000 active | AID 504462, 2011; in the data active means inhibition above about 40%
Myeloid diff 2: induction of myeloid progenitor differentiation, primary screen, cell-based, flow cytometry, MLPCN library; ER-HoxA9 myeloid progenitors, lysozyme-GFP differentiation; calls only at 10 µM; 1% of 360,000 active;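 active means normalized GFP-positive differentiation at or above the plate's own cutoff, the solvent-only control mean plus 3 SD; inconclusive means no clear call, values can overlap the other calls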;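 further: cells exposed to compound for four days before flow analysis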
NRP1-CendR mod: modulators of CendR peptide binding to NRP-1, primary screen, biochemical, fluorescence polarization, uHTS; Neuropilin-1 (Homo sapiens), O14786; FAM-RPARPAR peptide binding to NRP-1; inhibition, % at 25 µM; 0.85% of 360,000 active;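 active means inhibition or corrected inhibition above about 18%, plus a signal ratio from 0.5 to 1.5, limit read from the data, passing the limit was not always enough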
Target sequence (O14786 whole entry, looked up): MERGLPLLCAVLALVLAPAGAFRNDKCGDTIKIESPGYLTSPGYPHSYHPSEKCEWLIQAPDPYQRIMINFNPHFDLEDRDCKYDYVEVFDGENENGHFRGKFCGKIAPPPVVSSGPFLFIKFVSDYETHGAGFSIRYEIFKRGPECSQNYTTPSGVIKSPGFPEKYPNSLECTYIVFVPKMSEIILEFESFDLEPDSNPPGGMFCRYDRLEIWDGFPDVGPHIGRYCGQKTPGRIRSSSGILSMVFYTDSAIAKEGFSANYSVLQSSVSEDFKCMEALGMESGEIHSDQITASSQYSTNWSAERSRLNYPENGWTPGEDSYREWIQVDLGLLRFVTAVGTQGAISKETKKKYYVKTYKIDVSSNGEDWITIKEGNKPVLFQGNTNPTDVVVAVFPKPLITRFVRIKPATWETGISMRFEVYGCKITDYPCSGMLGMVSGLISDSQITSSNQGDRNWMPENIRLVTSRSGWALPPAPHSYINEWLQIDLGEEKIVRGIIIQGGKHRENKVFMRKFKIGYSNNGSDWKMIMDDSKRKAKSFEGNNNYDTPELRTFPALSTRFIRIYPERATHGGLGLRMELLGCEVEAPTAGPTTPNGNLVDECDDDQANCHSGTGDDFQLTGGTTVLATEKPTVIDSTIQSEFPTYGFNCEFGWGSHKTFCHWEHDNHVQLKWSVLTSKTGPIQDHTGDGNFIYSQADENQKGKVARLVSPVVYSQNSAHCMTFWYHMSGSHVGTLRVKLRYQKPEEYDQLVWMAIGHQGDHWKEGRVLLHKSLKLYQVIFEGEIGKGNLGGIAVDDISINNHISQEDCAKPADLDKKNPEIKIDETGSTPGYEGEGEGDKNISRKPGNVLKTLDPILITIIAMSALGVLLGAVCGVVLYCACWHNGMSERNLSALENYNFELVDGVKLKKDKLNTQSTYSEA
ABCB6 inh 2: ABCB6 transporter inhibitors, primary screen, K562-ABCB6 cells, flow cytometry, MLPCN library | fluorescence ratio to DMSO, % at 10 µM | 0.19% of 360,000 active | K562-ABCB6 porphyrin accumulation, 1 h; stronger effect = lower value | AID 602162, 2011 | ATP-binding cassette sub-family B member 6 (Homo sapiens), Q9NP58;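 active means fluorescence ratio to DMSO below 75%, the collection mean minus 3 SD; inconclusive means too few cells collected in the well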;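 further: signal is porphyrin accumulated inside mitochondria; lower ratio means ABCB6 inhibition with less porphyrin fluorescence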
Hits are given with their value; ! = repeats disagree.

What do the screens show for `Cc1ccc(C)c(N2C(=O)c3ccc(C(=O)Nc4ccccn4)cc3C2=O)c1`?
Granule exo inh: inactive; Myeloid diff 2: inactive; NRP1-CendR mod: 22; ABCB6 inh 2: inactive

Results for Clc1ccccc1N=Nc1ccccn1 ?
Arr AP2 block: inactive; Granule exo inh: inactive; ATG4B inhibitor: inactive; Myeloid diff 2: inactive; NRP1-CendR mod: 41; ABCB6 inh 2: inactive

What do the screens show for `Cc1ccc(C=NNc2nc3c([nH]2)c(=O)n(C)c(=O)n3C)cc1`?
Arr AP2 block: inactive; Granule exo inh: 84; ATG4B inhibitor: inactive; Myeloid diff 2: inactive; NRP1-CendR mod: inactive; ABCB6 inh 2: inactive

How did Cc1cc(C)c(C#N)c(N2CCN(Cc3ccc4c(c3)OCO4)CC2)n1 do in these assays?
Arr AP2 block: inactive; Granule exo inh: inactive; ATG4B inhibitor: inactive; Myeloid diff 2: inactive; NRP1-CendR mod: inactive; ABCB6 inh 2: inactive

How did Nc1ccccc1Sc1nc2ccccc2[nH]1 do in these assays?
Arr AP2 block: inactive; Granule exo inh: 61; ATG4B inhibitor: inactive; Myeloid diff 2: inactive; NRP1-CendR mod: inactive; ABCB6 inh 2: inactive

Results for N#Cc1c(NC(=O)c2cccnc2)sc2c1CCC2 ?
Arr AP2 block: inactive; Granule exo inh: inactive; ATG4B inhibitor: inactive; Myeloid diff 2: active; NRP1-CendR mod: inactive; ABCB6 inh 2: inactive

Results for N#CC(C#N)=C1C=C2C=C(N3CCOCC3)CCC2CC1 (stereo unspecified) ?
Arr AP2 block: inactive; Granule exo inh: inactive; ATG4B inhibitor: inactive; Myeloid diff 2: active; NRP1-CendR mod: inactive; ABCB6 inh 2: inactive

Results for COc1ccc(N=C2C(=Nc3ccc(OC)cc3)N(c3ccc(N(C)C)cc3)C(=S)N2c2ccc(OC)cc2)cc1 ?
Arr AP2 block: inactive; Granule exo inh: inactive; ATG4B inhibitor: inactive; NRP1-CendR mod: 26; ABCB6 inh 2: inactive

What do the screens show for `Cc1nnc(-c2cccc(Br)c2)c2cn(-c3cccc(Br)c3)nc12`?
Arr AP2 block: inactive; Granule exo inh: inactive; ATG4B inhibitor: inactive; Myeloid diff 2: inactive; NRP1-CendR mod: inactive; ABCB6 inh 2: inactive

Results for CC(C)Oc1ccc(F)cc1-c1cc(C(=O)NCc2ccc(F)cc2)[nH]n1 ?
Granule exo inh: inactive; Myeloid diff 2: inactive; NRP1-CendR mod: 27; ABCB6 inh 2: inactive

How did Cc1cccn2c(CNCCc3ccccn3)c(C(=O)N3CCOCC3)nc12 do in these assays?
Arr AP2 block: inactive; Granule exo inh: inactive; ATG4B inhibitor: inactive; Myeloid diff 2: inactive; NRP1-CendR mod: inactive; ABCB6 inh 2: inactive

Results for O=C(CNC(=O)c1ccc(N2CCCC2=O)cc1)Nc1ccc(F)c(F)c1F ?
Arr AP2 block: inactive; Granule exo inh: inactive; ATG4B inhibitor: inactive; Myeloid diff 2: inactive; NRP1-CendR mod: inactive; ABCB6 inh 2: inactive

What do the screens show for `CC(=O)c1ccc(NC(=O)c2ccc3nc(-c4ccco4)c(-c4ccco4)nc3c2)cc1`?
Arr AP2 block: inactive; Granule exo inh: inactive; ATG4B inhibitor: inactive; Myeloid diff 2: inactive; NRP1-CendR mod: inactive; ABCB6 inh 2: inactive

Results for Cc1cc(C)nc(NC(N)=NC2CCCCC2)n1 ?
Arr AP2 block: inactive; Granule exo inh: inactive; ATG4B inhibitor: inactive; Myeloid diff 2: active; NRP1-CendR mod: inactive; ABCB6 inh 2: inactive

What do the screens show for `CCc1ccccc1NC(=O)CNC(=O)c1ccccc1OCc1c(C)noc1C`?
Arr AP2 block: inactive; Granule exo inh: inactive; ATG4B inhibitor: inactive; Myeloid diff 2: inactive; NRP1-CendR mod: inactive; ABCB6 inh 2: inactive

Results for Cc1cccc(C(=O)NC(C(=O)Nc2cccc(S(=O)(=O)N3CCCC3)c2)C(C)C)c1 (stereo unspecified) ?
Arr AP2 block: inactive; Granule exo inh: inactive; ATG4B inhibitor: inactive; Myeloid diff 2: inactive; NRP1-CendR mod: inactive; ABCB6 inh 2: inactive

How did O=C(COC(=O)c1cc([N+](=O)[O-])ccc1NCCO)c1ccc(Cl)cc1 do in these assays?
Arr AP2 block: inactive; Granule exo inh: inactive; ATG4B inhibitor: inactive; Myeloid diff 2: inactive; NRP1-CendR mod: inactive; ABCB6 inh 2: inactive

How did CC(=O)N1CCN(c2ncnc3ccccc23)CC1 do in these assays?
Arr AP2 block: inactive; Granule exo inh: inactive; ATG4B inhibitor: inactive; Myeloid diff 2: inactive; NRP1-CendR mod: inactive; ABCB6 inh 2: inactive

What do the screens show for `O=C(CS(=O)(=O)Cc1ccccc1)c1ccccc1`?
Granule exo inh: inactive; Myeloid diff 2: inactive; NRP1-CendR mod: inactive; ABCB6 inh 2: inactive

How did O=C(Nc1ccccc1-c1ccccc1)C1CCCCC1 do in these assays?
Arr AP2 block: inactive; Granule exo inh: inactive; ATG4B inhibitor: inactive; Myeloid diff 2: inactive; NRP1-CendR mod: inactive; ABCB6 inh 2: inactive

How did O=S(=O)(c1ccccc1)c1nc(-c2ccccc2)oc1NCc1cccnc1 do in these assays?
Arr AP2 block: inactive; Granule exo inh: inactive; ATG4B inhibitor: inactive; Myeloid diff 2: inactive; NRP1-CendR mod: inactive; ABCB6 inh 2: inactive

What do the screens show for `CC1CCc2c(sc(NC(=O)c3ccccc3C(=O)O)c2C#N)C1` (stereo unspecified)?
Arr AP2 block: inactive; Granule exo inh: inactive; ATG4B inhibitor: inactive; Myeloid diff 2: inactive; NRP1-CendR mod: inactive; ABCB6 inh 2: inactive

What do the screens show for `CCN(CC)S(=O)(=O)c1cccc(N2CC(O)=C(c3ccccc3)C2=N)c1`?
Arr AP2 block: inactive; Granule exo inh: inactive; ATG4B inhibitor: inactive; Myeloid diff 2: inactive; NRP1-CendR mod: inactive; ABCB6 inh 2: inactive

Results for Cc1cc(NC(=O)CS(=O)(=O)c2cn(Cc3ccccc3Cl)c3ccccc23)no1 ?
Arr AP2 block: inactive; Granule exo inh: inactive; ATG4B inhibitor: inactive; Myeloid diff 2: active; NRP1-CendR mod: inactive; ABCB6 inh 2: inactive

Results for O=C(NCc1cccnc1)C1CCCCN1S(=O)(=O)c1ccc(F)cc1 (stereo unspecified) ?
Arr AP2 block: inactive; Granule exo inh: inactive; ATG4B inhibitor: inactive; Myeloid diff 2: inactive; NRP1-CendR mod: inactive; ABCB6 inh 2: inactive

How did COc1ccc(NC(C)C(=O)N/N=C/c2ccccc2OCc2ccc(Br)cc2)cc1 (stereo unspecified) do in these assays?
Arr AP2 block: inactive; Granule exo inh: inactive; ATG4B inhibitor: inactive; Myeloid diff 2: inactive; NRP1-CendR mod: 22; ABCB6 inh 2: inactive

Screening data from PubChem BioAssay.
